Source: ChEMBL document CHEMBL1140411, “Deoxyuridine triphosphate nucleotidohydrolase as a potential antiparasitic drug target” (J Med Chem, 2005)

How the values were obtained:
[1] = molecular target: T1, Deoxyuridine 5'-triphosphate nucleotidohydrolase, mitochondrial (Homo sapiens, UniProt P33316); test: Inhibitory constant against human deoxyuridine 5'-triphosphate nucleotidohydrolase expressed in Escherichia coli BL21 (DE3) cells
T1 sequence (P33316 whole entry): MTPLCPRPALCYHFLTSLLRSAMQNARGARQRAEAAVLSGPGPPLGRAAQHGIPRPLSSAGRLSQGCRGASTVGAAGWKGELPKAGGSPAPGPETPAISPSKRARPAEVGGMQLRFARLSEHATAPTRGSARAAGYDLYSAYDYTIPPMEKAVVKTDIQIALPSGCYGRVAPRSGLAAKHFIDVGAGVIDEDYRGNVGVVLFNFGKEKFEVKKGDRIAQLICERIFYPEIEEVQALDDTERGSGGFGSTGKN
In short: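 Human dUTPase expressed in E. coli BL21(DE3) and purified like the Plasmodium enzyme (phosphocellulose, then gel filtration). dUTP hydrolysis followed continuously by stopped-flow as pH-indicator absorbance (cresol red/bicine, 50:2000 µM, 573 nm). Apparent KM from integrated Michaelis-Menten fits at each inhibitor concentration; Ki from linear KMapp versus [I].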

L6 = test: In vitro cytotoxicity aganist rat skeletal myoblasts (L-6 cells) after 72 hours; type: functional, cell-based; settings: L6, 72 h
In short: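 L-6 rat skeletal myoblasts seeded at 4 × 10^4 cells/mL in RPMI 1640 with 10% FBS and 2 mM L-glutamine. After 24 h, medium replaced with a serial drug dilution, then 72 h at 37 °C, 5% CO2. Alamar Blue added for a further 2-4 h. Fluorescence read at ex 536/em 588 nm. Run twice independently, in duplicate.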

[2] = test system: Trypanosoma brucei rhodesiense; test: Inhibitory constant against Trypanosoma brucei rhodesiense upon incubation with the compound at 37 degrees C under a 5% CO2 atmosphere for 72 hours; type: functional, organism-based
Leishmania donovani = test: In vitro growth inhibitory activity against Leishmania donovani amastigotes at 37 degrees C under a 5% CO2 atmosphere for 96 hours; type: functional, organism-based
In short: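 Mouse peritoneal macrophages in RPMI 1640 with 10% heat-inactivated FBS, infected after 24 h with L. donovani amastigotes at 3:1 (amastigote:macrophage). Free amastigotes washed out at 4 h. Next day, drug-containing medium added for 96 h at 37 °C, 5% CO2. Slides methanol-fixed and Giemsa-stained. Percentage of infected macrophages scored microscopically versus control; IC50 by linear regression. Twice independently, in duplicate.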

Trypanosoma cruzi = test: In vitro growth inhibitory activity against Trypanosoma cruzi in rat L-6 cells upon incubation at 37 degrees C in 5% CO2 atmosphere for 4 days; type: functional, organism-based; settings: L6, 96 h
In short: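 L-6 cells seeded at 2000 cells/well in RPMI 1640 with 10% FBS and 2 mM L-glutamine. After 24 h, 5000 T. cruzi Tulahuen C2C4 LacZ trypomastigotes added with serial drug dilutions, then 4 days at 37 °C, 5% CO2. CPRG/Nonidet substrate added and colour read at 540 nm after 2-4 h. IC50 from sigmoidal curve. Twice independently, in duplicate.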

[3] = molecular target: T2, dUTP pyrophosphatase (Plasmodium falciparum 3D7) (UniProt Q8II92); test: Selectivity index for Plasmodium falciparum deoxyuridine 5'-triphosphate nucleotidohydrolase defined as (Ki Human)/(Ki Plasmodium falciparum)
T2 sequence (whole entry): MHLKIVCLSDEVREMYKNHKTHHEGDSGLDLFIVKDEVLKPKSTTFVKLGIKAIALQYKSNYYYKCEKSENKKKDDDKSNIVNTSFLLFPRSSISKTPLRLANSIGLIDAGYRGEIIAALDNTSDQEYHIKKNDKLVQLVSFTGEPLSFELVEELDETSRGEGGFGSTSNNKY
In short: (§1)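 Ratio of human dUTPase Ki to P. falciparum dUTPase Ki. Both Ki values came from stopped-flow pH-indicator assays following dUTP hydrolysis, with Ki derived from the dependence of apparent KM on inhibitor concentration.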

dUTP pyrophosphatase [4] = molecular target: T3, dUTP pyrophosphatase (Leishmania major, UniProt O15826); test: Inhibitory constant against Leishmania major deoxyuridine 5'-triphosphate nucleotidohydrolase
T3 sequence (O15826 whole entry): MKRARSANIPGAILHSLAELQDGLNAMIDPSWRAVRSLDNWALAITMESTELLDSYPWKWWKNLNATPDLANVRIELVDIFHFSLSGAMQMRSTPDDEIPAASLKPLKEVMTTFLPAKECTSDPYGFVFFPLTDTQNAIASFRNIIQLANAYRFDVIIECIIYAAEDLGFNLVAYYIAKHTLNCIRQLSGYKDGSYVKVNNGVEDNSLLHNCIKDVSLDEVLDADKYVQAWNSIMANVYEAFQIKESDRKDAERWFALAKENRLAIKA

Plasmodium falciparum = test: In vitro inhibitory activity against Plasmodium falciparum as [3H]hypoxanthine (50 uL) incorporation at 37C; type: functional, organism-based
dUTP pyrophosphatase [5] = molecular target: T4, dUTP pyrophosphatase (Plasmodium falciparum 3D7, UniProt Q8II92); test: Inhibitory constant against Plasmodium falciparum deoxyuridine 5'-triphosphate nucleotidohydrolase expressed in Escherichia coli BL21 (DE3) cells
T4 sequence (Q8II92 whole entry): T2 sequence (whole entry)
In short: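 Recombinant PfdUTPase expressed in E. coli BL21(DE3) and purified by phosphocellulose and gel filtration to ~96% purity. Continuous stopped-flow assay following proton release with cresol red/bicine (50:2000 µM, 573 nm). Mix: 30 nM enzyme, 50 µM dUTP, 5 mM MgCl2, 2.5 mM DTT, 1.25 mg/mL BSA, 100 mM KCl. KMapp from integrated Michaelis-Menten fits, plotted against [I] to give Ki.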

[6] = molecular target: T2, dUTP pyrophosphatase (Plasmodium falciparum 3D7); test: Selectivity index for Plasmodium falciparum deoxyuridine 5'-triphosphate nucleotidohydrolase defined as (Ki Human)/(Ki Plasmodium falciparum); na= not relevant; in short: as §1

SMILES | Ki [1] [µM] | IC50 [2] [µM] | IC50 (Trypanosoma cruzi) [µM] | SI [3] | Ki (dUTP pyrophosphatase [4]) [µM] | IC50 (Plasmodium falciparum) [µM] | Ki (dUTP pyrophosphatase [5]) [µM] | SI [6] | IC50 (L6) [µM] | IC50 (Leishmania donovani) [µM]
O=c1ccn(C2CC(F)C(CNC(c3ccccc3)(c3ccccc3)c3ccccc3)O2)c(=O)[nH]1 (centres undefined) | > 1000 | 3.6 | 47 | > 83 | > 1000 | 5.3 | 12 | – | 30 | > 63
CC(=O)NCC1OC(n2ccc(=O)[nH]c2=O)CC1O (centres undefined) | > 1000 | 194 | > 335 | – | > 1000 | > 19 | > 1000 | Not Relevant | > 335 | > 112
CCOP(=O)(CC(=O)OC[C@H]1O[C@@H](n2ccc(=O)[nH]c2=O)C[C@@H]1O[Si](C)(C)C(C)(C)C)OCC | – | 40 | 75 | – | > 1000 | 18 | 217 | Not Relevant | – | > 58
Cc1ccc(S(=O)(=O)OC[C@H]2O[C@@H](n3ccc(=O)[nH]c3=O)C[C@@H]2O)cc1 | > 1000 | 44 | > 236 | > 7 | > 1000 | > 13 | 142 | – | > 236 | > 79
O=c1ccn(C2C=CC(CO[Si](c3ccccc3)(c3ccccc3)c3ccccc3)O2)c(=O)[nH]1 (centres undefined) | > 1000 | 1.6 | 42 | > 769 | 350 | 1 | 1.3 | – | 85 | 13
O=C(NCC1OC(n2ccc(=O)[nH]c2=O)CC1O)c1ccccc1 (centres undefined) | 469 | 120 | > 272 | 2.6 | > 1000 | > 15 | 178 | – | > 272 | > 91
CC(C)(C)[Si](C)(C)O[C@H]1C[C@H](n2ccc(=O)[nH]c2=O)O[C@@H]1CO | 119 | 83 | > 263 | 0.2 | 114 | > 15 | 648 | – | > 263 | > 88
NS(=O)(=O)NC(=O)OCC1C=CC(n2ccc(=O)[nH]c2=O)O1 (centres undefined) | 799 | 40 | > 270 | 9.7 | > 1000 | > 150 | 82 | – | 262 | > 90
CC(C)(C)[Si](C)(C)O[C@H]1C[C@H](n2ccc(=O)[nH]c2=O)O[C@@H]1COP(=O)(Oc1ccccc1)Oc1ccccc1 | > 1000 | 12 | 10 | > 1.7 | 116 | 6 | 597 | – | > 157 | > 17
CC(C)(C)[Si](C)(C)OC1CC(n2ccc(=O)[nH]c2=O)OC1CNP(=O)(Oc1ccccc1)Oc1ccccc1 (centres undefined) | 232 | 28 | 6 | 3.5 | > 1000 | 4 | 67 | – | 18 | < 6
O=c1ccn([C@H]2C[C@H](O)[C@@H](COP(=O)(Oc3ccccc3)Oc3ccccc3)O2)c(=O)[nH]1 | 135 | 52 | > 196 | 0.6 | > 1000 | > 11 | 238 | – | > 196 | > 65
O=c1ccn(C2CC(F)C(CO[Si](c3ccccc3)(c3ccccc3)c3ccccc3)O2)c(=O)[nH]1 (centres undefined) | > 1000 | 4.5 | 84 | – | > 1000 | 1 | 975 | Not Relevant | 86 | –
CC(C)(C)[Si](C)(C)O[C@H]1C[C@H](n2ccc(=O)[nH]c2=O)O[C@@H]1COC(c1ccccc1)(c1ccccc1)c1ccccc1 | > 1000 | 25 | 247 | > 1.9 | 454 | 1 | 515 | – | > 154 | 17
O=c1ccn(C2CC(O)C(CNP(=O)(Oc3ccccc3)Oc3ccccc3)O2)c(=O)[nH]1 (centres undefined) | > 1000 | > 196 | > 65 | > 38 | > 1000 | > 11 | 26 | – | > 196 | > 65

Second part, led by results:

Ki [1] [µM] | IC50 [2] [µM] | IC50 (Trypanosoma cruzi) [µM] | SI [3] | Ki (dUTP pyrophosphatase [4]) [µM] | IC50 (Plasmodium falciparum) [µM] | Ki (dUTP pyrophosphatase [5]) [µM] | SI [6] | SMILES | IC50 (L6) [µM] | IC50 (Leishmania donovani) [µM]
> 1000 | 147 | > 284 | > 4 | > 1000 | > 16 | 228 | – | CCCCC(=O)OC[C@H]1O[C@@H](n2ccc(=O)[nH]c2=O)C[C@@H]1O | > 289 | 96
> 1000 | 147 | > 295 | > 5 | > 1000 | > 16 | 178 | – | CS(=O)(=O)NCC1OC(n2ccc(=O)[nH]c2=O)CC1O (centres undefined) | > 295 | > 98
> 1000 | – | – | – | > 1000 | – | > 1000 | Not Relevant | NCC1OC(n2ccc(=O)[nH]c2=O)CC1O (centres undefined) | – | –
> 1000 | 145 | > 293 | – | 707 | > 163 | > 1000 | Not Relevant | NS(=O)(=O)OC[C@H]1O[C@@H](n2ccc(=O)[nH]c2=O)C[C@@H]1O | – | > 98
> 1000 | 37 | > 247 | > 3 | > 1000 | > 14 | 316 | – | CCOP(=O)(OCC)OC[C@H]1O[C@@H](n2ccc(=O)[nH]c2=O)C[C@@H]1O | 198 | > 82
> 1000 | 35 | 41 | > 3 | > 1000 | > 10 | 340 | – | CCOP(=O)(OCC)OC[C@H]1O[C@@H](n2ccc(=O)[nH]c2=O)C[C@@H]1O[Si](C)(C)C(C)(C)C | 108 | 63
> 1000 | 13 | 273 | > 3 | > 1000 | > 19 | 294 | – | CC(=O)OC[C@H]1O[C@@H](n2ccc(=O)[nH]c2=O)C[C@@H]1O | 64 | > 111
> 1000 | 123 | > 222 | > 8 | > 1000 | 98 | 123 | – | CCOP(=O)(CC(=O)OC[C@H]1O[C@@H](n2ccc(=O)[nH]c2=O)C[C@@H]1O)OCC | 168 | > 74
